# Source: ChEMBL document CHEMBL1149349, “Identification of novel pyrazole acid antagonists for the EP1 receptor” (Bioorg Med Chem Lett, 2006)
# How the values were obtained:
# [1] = molecular target: T1, Prostaglandin E2 receptor EP1 subtype (Homo sapiens, UniProt P34995); test: Antagonist activity at EP1 receptor expressed in CHO-K1 cells assessed as inhibition of PGE2-stimulated calcium ion mobilization by FLIPR assay; assay type: functional, cell-based
# T1 sequence (P34995 whole entry): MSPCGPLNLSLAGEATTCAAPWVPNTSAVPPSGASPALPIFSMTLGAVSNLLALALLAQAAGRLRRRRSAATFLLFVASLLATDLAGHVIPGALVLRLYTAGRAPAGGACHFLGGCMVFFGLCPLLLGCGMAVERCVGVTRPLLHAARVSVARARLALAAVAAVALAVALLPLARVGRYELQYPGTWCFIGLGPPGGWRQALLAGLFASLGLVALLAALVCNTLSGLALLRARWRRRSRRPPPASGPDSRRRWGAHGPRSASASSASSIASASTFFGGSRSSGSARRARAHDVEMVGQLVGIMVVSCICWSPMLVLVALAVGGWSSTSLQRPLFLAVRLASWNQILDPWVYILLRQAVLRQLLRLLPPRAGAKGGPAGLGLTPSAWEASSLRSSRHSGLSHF
# Outline: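 Stably EP1- or EP3-transfected CHO-K1 whole cells loaded with the calcium-sensitive dye Fluo-3. Inhibition of PGE₂-evoked intracellular Ca²⁺ mobilisation measured, reported as pKi.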
# [2] = molecular target: T1, Prostaglandin E2 receptor EP1 subtype; test: Displacement of [3H]PGE2 from EP1 receptor expressed in CHO-K1 cells; assay type: cell-based
# Outline: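 Membranes from cells expressing the receptor, incubated with test compound and [³H]PGE₂ (3 nM final) for 30 min at 30 °C. Bound radioactivity read by liquid scintillation counting. Values are means of at least four experiments.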
# [3] = Solubility at pH 7.4; assay type: physicochemical; settings: buffer
# Cytochrome P450 1A2 = molecular target: T2, Cytochrome P450 1A2 (Homo sapiens, UniProt P05177); test: Inhibition of CYP450 1A2; assay type: ADME
# T2 sequence (P05177 whole entry): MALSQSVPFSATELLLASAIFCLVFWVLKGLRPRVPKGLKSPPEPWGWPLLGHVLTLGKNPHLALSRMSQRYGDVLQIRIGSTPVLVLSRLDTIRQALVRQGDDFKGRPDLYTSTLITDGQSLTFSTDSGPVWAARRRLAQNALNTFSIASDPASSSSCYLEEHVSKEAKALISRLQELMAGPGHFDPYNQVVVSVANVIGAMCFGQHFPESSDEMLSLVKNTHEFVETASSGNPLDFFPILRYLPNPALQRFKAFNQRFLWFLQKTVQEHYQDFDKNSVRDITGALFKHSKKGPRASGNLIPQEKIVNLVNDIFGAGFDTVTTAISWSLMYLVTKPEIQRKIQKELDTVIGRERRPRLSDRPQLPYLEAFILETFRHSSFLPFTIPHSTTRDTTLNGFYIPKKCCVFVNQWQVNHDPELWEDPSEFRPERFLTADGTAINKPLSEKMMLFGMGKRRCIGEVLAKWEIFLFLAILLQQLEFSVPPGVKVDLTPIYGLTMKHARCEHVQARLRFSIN
# Outline: (§1)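 In vitro CYP450 inhibition run by the Gentest protocol, with IC₅₀ determined for each isoform.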
# Cytochrome P450 2C9 = Cytochrome P450 2C9 (Homo sapiens, UniProt P11712); test: Inhibition of CYP450 2C9; assay type: ADME; outline: as §1
# Cytochrome P450 2C19 = Cytochrome P450 2C19 (Homo sapiens, UniProt P33261); test: Inhibition of CYP450 2C19; assay type: ADME; outline: as §1
# Cytochrome P450 2D6 = Cytochrome P450 2D6 (Homo sapiens, UniProt P10635); test: Inhibition of CYP450 2D6; assay type: ADME; outline: as §1
# Cytochrome P450 3A4 = Cytochrome P450 3A4 (Homo sapiens, UniProt P08684); test: Inhibition of CYP450 3A4; assay type: ADME; outline: as §1
# Liver microsomes [4] = test: Intrinsic clearance in rat liver microsome; assay type: ADME
# Liver microsomes [5] = test: Intrinsic clearance in human liver microsome; assay type: ADME
# [6] = Distribution coefficient, log D at pH 7.4; assay type: physicochemical; settings: octanol/water
# [7] = Cmax in rat at 3 mg/kg, po; assay type: ADME, organism-based; design: dose 3 mg/kg, route oral; settings: in vivo
# Outline: (§2)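 Oral dosing with drug levels measured in blood. Cmax, Tmax and AUC normalised to dose were derived from the blood concentration–time profile.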
# [8] = Tmax in rat at 3 mg/kg, po; assay type: ADME, organism-based; design: dose 3 mg/kg, route oral; settings: in vivo; outline: as §2
# Rattus norvegicus [9] = test: AUC in rat at 3 mg/kg, po; assay type: ADME, organism-based, Plasma; design: dose 3 mg/kg, route oral; settings: in vivo; outline: as §2
# Rattus norvegicus [10] = test: AUC/dose in rat at 3 mg/kg, po; assay type: ADME, organism-based, Plasma; design: dose 3 mg/kg, route oral; settings: in vivo; outline: as §2
# Rattus norvegicus [11] = species: Rattus norvegicus; test: Activity against Freund's complete adjuvant-induced inflammatory pain in rat; assay type: functional
# [12] = molecular target: Prostaglandin E2 receptor EP3 subtype (Homo sapiens) (UniProt P43115); test: Inhibition of PGE2-induced intracellular Ca2+ mobilisation (FLIPR) at EP3 receptor expressed in CHO-K1 cells
# Chain of Prostaglandin E2 receptor EP3 subtype (Homo sapiens) (P43115 whole entry, looked up): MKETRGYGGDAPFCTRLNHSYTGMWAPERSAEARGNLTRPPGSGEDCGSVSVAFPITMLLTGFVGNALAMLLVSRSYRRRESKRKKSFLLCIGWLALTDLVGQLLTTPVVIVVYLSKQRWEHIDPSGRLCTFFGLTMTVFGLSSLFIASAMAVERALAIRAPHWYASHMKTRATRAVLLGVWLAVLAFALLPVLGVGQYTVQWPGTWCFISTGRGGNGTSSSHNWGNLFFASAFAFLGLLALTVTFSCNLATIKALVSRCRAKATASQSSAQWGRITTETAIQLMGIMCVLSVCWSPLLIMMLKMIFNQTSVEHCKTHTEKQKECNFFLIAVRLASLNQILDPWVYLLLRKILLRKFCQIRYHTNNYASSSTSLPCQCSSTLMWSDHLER
# Chain of Cytochrome P450 2C19 (P33261 whole entry): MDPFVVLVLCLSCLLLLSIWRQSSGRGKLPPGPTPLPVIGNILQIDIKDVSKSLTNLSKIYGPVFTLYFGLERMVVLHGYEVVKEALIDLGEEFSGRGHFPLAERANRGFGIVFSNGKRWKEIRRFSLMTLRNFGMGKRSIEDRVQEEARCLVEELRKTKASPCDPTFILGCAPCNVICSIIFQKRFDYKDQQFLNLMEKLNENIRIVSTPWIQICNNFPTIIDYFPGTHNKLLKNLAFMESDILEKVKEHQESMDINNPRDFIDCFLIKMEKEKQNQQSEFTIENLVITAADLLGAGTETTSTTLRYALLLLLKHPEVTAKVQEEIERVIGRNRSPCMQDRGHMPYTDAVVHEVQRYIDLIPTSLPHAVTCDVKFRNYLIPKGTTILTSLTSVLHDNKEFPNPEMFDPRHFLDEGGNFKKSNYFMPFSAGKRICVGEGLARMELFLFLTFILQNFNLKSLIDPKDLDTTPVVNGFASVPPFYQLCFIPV
# Chain of Cytochrome P450 2D6 (P10635 whole entry): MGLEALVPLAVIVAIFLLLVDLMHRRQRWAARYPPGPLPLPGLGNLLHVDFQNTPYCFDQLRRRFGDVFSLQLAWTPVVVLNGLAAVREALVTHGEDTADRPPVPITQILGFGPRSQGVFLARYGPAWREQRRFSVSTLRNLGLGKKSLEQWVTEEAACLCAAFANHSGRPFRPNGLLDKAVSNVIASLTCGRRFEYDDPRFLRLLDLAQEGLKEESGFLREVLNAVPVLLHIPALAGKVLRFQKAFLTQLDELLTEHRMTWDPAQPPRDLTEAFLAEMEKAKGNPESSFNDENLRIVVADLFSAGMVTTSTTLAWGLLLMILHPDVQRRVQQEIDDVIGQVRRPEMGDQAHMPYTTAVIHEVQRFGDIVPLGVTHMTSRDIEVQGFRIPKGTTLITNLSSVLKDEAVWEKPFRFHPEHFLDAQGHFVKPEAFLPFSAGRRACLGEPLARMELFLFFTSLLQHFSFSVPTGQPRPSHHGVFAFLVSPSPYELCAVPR
# Chain of Cytochrome P450 2C9 (P11712 whole entry): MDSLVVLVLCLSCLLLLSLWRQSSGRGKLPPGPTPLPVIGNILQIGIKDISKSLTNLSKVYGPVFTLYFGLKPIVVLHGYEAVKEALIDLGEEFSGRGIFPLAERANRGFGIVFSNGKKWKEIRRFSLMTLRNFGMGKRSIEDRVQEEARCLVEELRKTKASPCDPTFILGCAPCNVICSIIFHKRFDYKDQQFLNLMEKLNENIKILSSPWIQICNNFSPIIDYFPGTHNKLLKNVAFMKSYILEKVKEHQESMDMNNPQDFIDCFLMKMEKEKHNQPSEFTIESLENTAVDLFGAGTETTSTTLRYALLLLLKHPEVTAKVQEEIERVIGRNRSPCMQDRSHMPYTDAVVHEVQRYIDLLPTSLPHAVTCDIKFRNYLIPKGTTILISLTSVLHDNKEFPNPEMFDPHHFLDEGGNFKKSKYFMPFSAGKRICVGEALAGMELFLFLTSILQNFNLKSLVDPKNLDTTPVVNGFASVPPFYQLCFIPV
# Chain of Cytochrome P450 3A4 (P08684 whole entry): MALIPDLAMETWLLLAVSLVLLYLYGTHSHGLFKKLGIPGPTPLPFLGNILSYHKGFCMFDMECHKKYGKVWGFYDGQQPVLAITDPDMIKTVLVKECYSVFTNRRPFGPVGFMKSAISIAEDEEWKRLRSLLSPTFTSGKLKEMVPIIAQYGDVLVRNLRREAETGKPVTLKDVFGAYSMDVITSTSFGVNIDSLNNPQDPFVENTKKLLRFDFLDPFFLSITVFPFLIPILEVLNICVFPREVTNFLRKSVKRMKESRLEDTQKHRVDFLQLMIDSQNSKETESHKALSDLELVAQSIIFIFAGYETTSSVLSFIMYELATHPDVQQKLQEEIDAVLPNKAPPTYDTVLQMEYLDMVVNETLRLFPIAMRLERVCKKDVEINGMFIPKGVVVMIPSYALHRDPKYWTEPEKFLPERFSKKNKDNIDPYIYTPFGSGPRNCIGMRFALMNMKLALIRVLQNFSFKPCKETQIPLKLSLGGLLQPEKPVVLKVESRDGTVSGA
SMILES,Ki [1],IC50 [2],other results
COc1ccccc1COc1ccc(Br)cc1Cn1nc(C(=O)O)cc1C,69.2 nM,,
CCCCc1cc(C(=O)O)nn1Cc1cc(Br)ccc1OCc1ccccc1,977 nM,,
Cc1cccc(COc2ccc(Br)cc2Cn2nc(C(=O)O)cc2C)c1,525 nM,126 nM,
O=C(O)c1cncn1Cc1cc(Br)ccc1OCc1ccccc1,> 2000 nM,,
Cc1cc(C(=O)O)nn1Cc1cc(Br)ccc1OCc1ccccc1,15.1 nM,6.46 nM,solubility [3]: 850 µg/mL; IC50 (Cytochrome P450 1A2): 21000 nM; IC50 (Cytochrome P450 2C9): > 100000 nM; IC50 (Cytochrome P450 2C19): > 100000 nM; IC50 (Cytochrome P450 2D6): > 100000 nM; IC50 (Cytochrome P450 3A4): > 100000 nM; CL (Liver microsomes [4]): < 0.5 mL/min/g; CL (Liver microsomes [5]): 0.6 mL/min/g; logD [6]: 1.15; Cmax [7]: 5.69 µM; Tmax [8]: 30 min; AUC (Rattus norvegicus [9]): 16.3 µM·h; AUC/dose (Rattus norvegicus [10]): 124 kg·min/L; ED50 (Rattus norvegicus [11]): 1.3 mg/kg
O=C(O)c1ccn(Cc2cc(Br)ccc2OCc2ccccc2)n1,55 nM,9.77 nM,
CC(=O)Nc1cc(C(=O)O)nn1Cc1cc(Br)ccc1OCc1ccccc1,> 2000 nM,,
O=C(O)c1nn(Cc2cc(Br)ccc2OCc2ccccc2)cc1F,692 nM,123 nM,
Cc1cc(C(=O)O)nn1Cc1ccccc1OCc1ccc(Cl)cc1Cl,8.32 nM,,Ki [12]: > 2000 nM
O=C(O)c1nn(Cc2cc(Br)ccc2OCc2ccccc2)cc1CO,> 2000 nM,676 nM,
O=C(O)c1nn(Cc2cc(Br)ccc2OCc2ccccc2)cc1Cl,> 2000 nM,,
O=C(O)c1cc(-c2cccs2)n(Cc2cc(Br)ccc2OCc2ccccc2)n1,617 nM,195 nM,
Cc1cc(C(=O)O)nn1Cc1cc(F)ccc1OCc1ccc(F)cc1F,7.94 nM,,Ki [12]: > 2000 nM
Cc1cc(C(=O)O)nn1Cc1cc(Br)ccc1OCc1ccc(F)cc1F,2.63 nM,0.525 nM,
Cc1cc(C(=O)O)nn1Cc1cc(Br)ccc1OCc1ccc(Cl)cc1Cl,0.49 nM,0.132 nM,
O=C(O)c1ccnn1Cc1cc(Br)ccc1OCc1ccccc1,> 2000 nM,,
Cc1cc(C(=O)O)nn1Cc1cc(Br)ccc1OCc1ccc(Cl)cc1,8.71 nM,8.71 nM,
O=C(O)c1cnn(Cc2cc(Br)ccc2OCc2ccccc2)c1,> 2000 nM,,
O=C(O)c1cn(Cc2cc(Br)ccc2OCc2ccccc2)cn1,> 2000 nM,,
Cc1cc(C(=O)O)nn1Cc1cc(Br)ccc1OCc1ccc(F)cc1,11.7 nM,7.41 nM,

SMILES,Ki [1],IC50 [2],other results
Cc1cc(C(=O)O)nn1Cc1cc(Br)ccc1OCc1c(F)cccc1F,105 nM,14.8 nM,
Cc1cc(C(=O)O)nn1Cc1cc(Br)ccc1OCc1cccc(Cl)c1,427 nM,115 nM,
Cc1cc(C(=O)O)nn1Cc1cc(Br)ccc1OCc1ccc(Cl)c(C(F)(F)F)c1,> 2000 nM,575 nM,
O=C(O)c1nn(Cc2cc(Br)ccc2OCc2ccccc2)cc1Br,> 2000 nM,457 nM,
Cc1cc(C(=O)O)nn1Cc1cc(Br)ccc1OCc1ccc(C(F)(F)F)cc1,97.7 nM,35.5 nM,
Cc1cc(C(=O)O)nn1Cc1cc(Cl)ccc1OCc1ccc(Cl)cc1Cl,0.55 nM,,Ki [12]: > 2000 nM
O=C(O)c1cccc(-c2sccc2-c2cc(Cl)ccc2OCc2ccccc2)c1,1.26 nM,3.55 nM,
O=C(O)c1nn(Cc2cc(Br)ccc2OCc2ccccc2)cc1C(F)(F)F,> 2000 nM,2570 nM,
Cc1cc(C(=O)O)nn1Cc1cc(Br)ccc1OCc1cc(C(F)(F)F)cc(C(F)(F)F)c1,> 2000 nM,5250 nM,
Cc1cc(C(=O)O)nn1Cc1cc(Br)ccc1OCc1cccc([N+](=O)[O-])c1,339 nM,,
Cc1cn(Cc2cc(Br)ccc2OCc2ccccc2)nc1C(=O)O,1350 nM,427 nM,
Cc1cc(C(=O)O)nn1Cc1cc(Cl)ccc1OCc1ccc(F)cc1F,1.12 nM,,Ki [12]: > 2000 nM
Cc1cc(C(=O)O)nn1Cc1cc(F)ccc1OCc1ccc(Cl)cc1Cl,20.4 nM,,
Cc1cc(C(=O)O)nn1Cc1cc(Br)ccc1OCc1ccc(C(C)(C)C)cc1,> 2000 nM,1230 nM,
Cc1cc(C(=O)O)nn1Cc1cc(Br)ccc1OCc1cc(Cl)cc(Cl)c1,1120 nM,,
Cc1cc(C(=O)O)nn1Cc1cc(Br)ccc1OCc1cccc(Br)c1,129 nM,17.8 nM,
Cc1cc(C(=O)O)nn1Cc1cc(Br)ccc1OCc1ccccc1Cl,28.8 nM,3.16 nM,
O=C(O)c1cn(Cc2cc(Br)ccc2OCc2ccccc2)nn1,> 2000 nM,,
Cc1cc(C(=O)O)nn1Cc1cc(Br)ccc1OCc1cccc(C(F)(F)F)c1,1100 nM,309 nM,
